Results taken from ChEMBL document CHEMBL5257107 (Bioorg Med Chem Lett, 2023).

Test: Cytotoxicity against human IMR-32 cells assessed as reduction in cell viability measured after 24 hrs by celltiter-glo-based assay
Format: toxicity
In short: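 Human IMR32 neuroblastoma cells were exposed to compound for 24 h. Viability was then read by CellTiter-Glo luminescence.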
Compound `O=C(O)CCCN[C@H]1CS(=O)(=O)C[C@@H]1S(=O)(=O)c1ccc(Cl)c(Cl)c1` has an IC50 at 24 h greater than 20 µM. `O=C(O)CCCCCN[C@H]1CS(=O)(=O)C[C@@H]1S(=O)(=O)c1ccc(Cl)c(Cl)c1` gave an IC50 at 24 h greater than 20 µM. `CC(C)CN[C@H]1CS(=O)(=O)C[C@@H]1C(=O)Nc1ccc(Cl)c(Cl)c1` gave an IC50 at 24 h greater than 20 µM.
